Experimental data published in ChEMBL document CHEMBL5584277, “Identification of 5-Thiocyanatothiazol-2-amines Disrupting WDR5-MYC Protein-Protein Interactions” (ACS Med Chem Lett, 2024).
Values belong to the compound of their own block, whether it stands above or below them.

How the values were obtained:
[1] = target: T1, WDR5-MYC (Homo sapiens) (UniProt P61964+P01106); assay: Disruption of WDR5/5-FAM-labelled MYC (261 to 267 residues)(unknown origin) interaction at 50 uM incubated for 120 mins by FP assay relative to control; assay type: protein assay
Procedure, shortened: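 Single-point FP screen at 50 μM compound, signal read against DMSO control. Inhibition rate given as mean of n = 2.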

[2] = target: WDR5-MYC (Homo sapiens, UniProt P61964); assay: Disruption of WDR5/5-FAM-labelled MYC (261 to 267 residues)(unknown origin) interaction incubated for 120 mins by FP assay; assay type: protein assay
Procedure, shortened: (§1)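 FP competition with reporter probe from MYC MbIIIb residues E261–V267 bound to WDR5, compound concentration varied, DMSO as negative control. Ki obtained by fitting FP signal change to a hyperbolic function. Unlabelled MYC peptide run as assay quality control.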

[3] = target: WD repeat-containing protein 5 (Homo sapiens) (UniProt P61964); assay: Binding affinity to WDR5 (unknown origin) assessed as increase in melting temperature by DSF assay relative to control
Procedure, shortened: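 Differential scanning fluorimetry on WDR5 protein, compounds against DMSO. Inflection-point temperature (Ti) monitored, shift given as ΔTi relative to DMSO group.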

[4] = tested on: NCI-H1299; assay: Antiproliferative activity against human NCI-H1299 cells incubated for 72 hrs by SRB assay; assay type: functional, cell-based; settings: NCI-H1299, 72 h
[5] = tested on: SUD4; assay: Antiproliferative activity against human SU-DHL-4 cells incubated for 72 hrs by SRB assay; assay type: functional, cell-based; settings: SU-DHL-4, 72 h
[6] = tested on: Ramos; assay: Antiproliferative activity against human Ramos cells incubated for 72 hrs by SRB assay; assay type: functional, cell-based
[7] = tested on: Raji; assay: Antiproliferative activity against human Raji cells incubated for 72 hrs by SRB assay; assay type: functional, cell-based
[8] = target: WD repeat-containing protein 5 (Homo sapiens) (UniProt P61964); assay: Binding affinity to WDR5 (unknown origin) assessed as decrease in melting temperature by DSF assay relative to control
Procedure, shortened: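 DSF with WDR5 protein, with DMSO as the reference group. The inflection-point temperature (Ti) of WDR5 was monitored after compound treatment, and the change is reported as ΔTi relative to DMSO.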

[9] = tested on: HL-60; assay: Antiproliferative activity against human HL-60 cells incubated for 72 hrs by SRB assay; assay type: functional, cell-based; settings: HL-60, 72 h
[10] = target: T1, WDR5-MYC (Homo sapiens); assay: Disruption of His-tagged recombinant WDR5 (unknown origin)/HEK293T cell lysate-derived C-MYC (unknown origin) protein-protein interaction assessed as dissociation of protein complex incubated for 120 mins by Co-IP assay
[11] = target: T1, WDR5-MYC (Homo sapiens); assay: Disruption of WDR5/5-FAM-labelled MYC (261 to 267 residues)(unknown origin) interaction assessed as fold increase in activity incubated for 0.5 to 6 hrs by FP assay relative to control; assay type: protein assay; settings: time 0.5-6 hrs
Procedure, shortened: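 Fluorescence polarization with WDR5 and a reporter peptide probe from MYC MbIIIb residues E261–V267. Compounds and WDR5 were incubated for 30 to 360 min before reading. FP signal was recorded over varying compound concentrations and fitted to a hyperbolic function to give Ki. DMSO served as negative control, and free MYC peptide was the quality control.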

[12] = target: T1, WDR5-MYC (Homo sapiens); assay: Disruption of WDR5/5-FAM-labelled MYC (261 to 267 residues)(unknown origin) interaction incubated for 0.5 hrs by FP assay relative to control; assay type: protein assay
Procedure, shortened: (§2)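 Time-course FP competition between WDR5 and MYC-derived probe (E261–V267). Compound titrated and read after incubation times from 30 to 360 min. Maximal inhibition (%) and potency taken at each time point from the inhibition curves.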

[13] = target: T1, WDR5-MYC (Homo sapiens); assay: Disruption of WDR5/5-FAM-labelled MYC (261 to 267 residues)(unknown origin) interaction incubated for 6 hrs by FP assay relative to control; assay type: protein assay; procedure, shortened: as §2
[14] = target: T1, WDR5-MYC (Homo sapiens); assay: Disruption of WDR5/5-FAM-labelled MYC (261 to 267 residues)(unknown origin) interaction by FP assay; assay type: protein assay; settings: time 0.5-6 hrs; procedure, shortened: as §1

- inhibition [1]: -10%
SMILES: CS(=O)(=O)c1sc(N)nc1-c1ccc(Cl)cc1

- Ki [2]: 1.5 µM
SMILES: N#CSc1sc(N)nc1-c1ccc(C(F)(F)F)cc1

- Ki [2]: 16.3 µM
- ΔTm [3]: 1.4 °C
SMILES: COc1ccc(Br)cc1S(=O)(=O)Nc1cc(Cl)ccc1O

SMILES: N#CSc1sc(N)nc1-c1ccc(O)cc1
- IC50 [4]: 3.7 µM
- Ki [2]: 2.4 µM
- IC50 [5]: 1.43 µM
- IC50 [6]: 1.06 µM
- IC50 [7]: 0.71 µM
- ΔTm [8]: -2.7 °C
- IC50 [9]: 3.03 µM
- Activity [10]: Dose-Dependent Effect

- fold change (FC) [11]: 1.5
- Ki [2]: 1.3 µM
- Activity [12]: 33.2%
- Activity [13]: 51.2%
- ΔTm [8]: -2.7 °C
- Activity [14]: Dose-Dependent Effect
SMILES: N#CSc1sc(N)nc1-c1ccc(Cl)cc1

- inhibition [1]: 0.4%
SMILES: C[S+]([O-])c1sc(N)nc1-c1ccc(Cl)cc1 (stereo unspecified)

- Ki [2]: 1.2 µM
SMILES: CNc1nc(-c2ccc(Cl)cc2)c(SC#N)s1

- Ki [2]: 6.3 µM
SMILES: CCOc1ccc(-c2nc(N)sc2SC#N)cc1Br

- Ki [2]: 4.1 µM
SMILES: N#CSc1sc(N)nc1-c1cccc([N+](=O)[O-])c1

- Ki [2]: 54.5 µM
SMILES: Cc1ccc(S(=O)(=O)Nc2nc(-c3ccc(Cl)cc3)c(SC#N)s2)cc1

- Ki [2]: 3 µM
SMILES: Cc1ccc(-c2nc(N)sc2SC#N)cc1

- inhibition [1]: 0.9%
SMILES: Nc1nc(-c2ccc(Cl)cc2)cs1

SMILES: CNC(=O)c1ccc(-c2nc(N)sc2SC#N)cc1
- IC50 [4]: 7.4 µM
- Ki [2]: 1 µM
- IC50 [5]: 2.2 µM
- IC50 [6]: 1.51 µM
- IC50 [7]: 1.52 µM
- ΔTm [8]: -5.8 °C
- IC50 [9]: 5.32 µM
- Activity [10]: Dose-Dependent Effect

- Ki [2]: 1.6 µM
SMILES: CC(C)C(=O)Nc1nc(-c2ccc(Cl)cc2)c(SC#N)s1

- Ki [2]: 6.1 µM
SMILES: N#CSc1cnc(N)s1

- Ki [2]: 0.9 µM
SMILES: N#CSc1sc(N)nc1-c1ccc(Br)cc1

- inhibition [1]: -5%
SMILES: Nc1nc(-c2ccc(Cl)cc2)c(Br)s1

- Ki [2]: 2.9 µM
SMILES: COc1ccc(-c2nc(N)sc2SC#N)cc1

- Ki [2]: 3 µM
SMILES: N#CSc1sc(N)nc1-c1ccccc1Br

- Ki [2]: 3.2 µM
SMILES: N#CSc1sc(N)nc1-c1ccc(F)cc1

- Ki [2]: 2.6 µM
SMILES: N#CSc1sc(N)nc1-c1ccccc1Cl

- inhibition [1]: 1.1%
SMILES: N#Cc1sc(N)nc1-c1ccc(Cl)cc1

- Ki [2]: 1.7 µM
SMILES: COC(=O)c1ccc(-c2nc(N)sc2SC#N)cc1

- Ki [2]: > 50 µM
SMILES: N#CSc1sc(NC(=O)c2ccc(Cl)cc2)nc1-c1ccc(Cl)cc1

- Ki [2]: > 50 µM
SMILES: N#CSc1sc(Nc2ccccn2)nc1-c1ccc(Cl)cc1

- Ki [2]: 2.6 µM
SMILES: N#CSc1sc(N)nc1-c1cccc(Br)c1
